Assay results published in ChEMBL document CHEMBL1129661, “The chemistry of Pseudomonic acid. 15. Synthesis and antibacterial activity of a series of 5-alkyl, 5-alkenyl, and 5-heterosubstituted oxazoles” (1996).
In brackets after ≈: the same amount, converted by molar mass.

How the values were obtained:
Moraxella catarrhalis [1] = test: Minimal inhibitory concentration of compound against Moraxella catarrhalis 1502; format: functional
Method in brief: (§1)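 Agar dilution method. Each plate was spot-inoculated with 1 µL spots, about 10^6 CFU per spot. Plates were incubated 18-24 h at 37 °C.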

Streptococcus pneumoniae [2] = test: Minimal inhibitory concentration against Streptococcus pneumoniae PU7; format: functional; method in brief: as §1
Streptococcus pyogenes [3] = test: Minimal inhibitory concentration against Streptococcus pyogenes CN10; format: functional; method in brief: as §1
Staphylococcus aureus [4] = test: Minimal inhibitory concentration against Staphylococcus aureus Oxford NCTC 6571; format: functional; method in brief: as §1
Haemophilus influenzae [5] = test: Minimal inhibitory concentration against Haemophilus influenzae WY21; format: functional; method in brief: as §1
Haemophilus influenzae [6] = test: Minimal inhibitory concentration against Haemophilus influenzae Q1; format: functional; method in brief: as §1
Haemophilus influenzae [7] = test: Minimal inhibitory concentration against Haemophilus influenzae H128; format: functional; method in brief: as §1
Streptococcus pneumoniae [8] = test: Minimal inhibitory concentration of compound against Streptococcus pneumoniae 1629; format: functional; method in brief: as §1
Moraxella catarrhalis [9] = test: Minimal inhibitory concentration of compound against Moraxella catarrhalis 1502; No bacterial growth; format: functional, organism-based; method in brief: as §1
Moraxella catarrhalis [10] = test: Minimal inhibitory concentration of compound against Moraxella catarrhalis H; format: functional; method in brief: as §1
Streptococcus pneumoniae [11] = test: Minimal inhibitory concentration of compound against Streptococcus pneumoniae PU7; No bacterial growth; format: functional, organism-based; method in brief: as §1
Staphylococcus aureus [12] = test: Minimal inhibitory concentration of compound against Staphylococcus aureus Russell; format: functional; method in brief: as §1
Streptococcus pyogenes [13] = test: Minimal inhibitory concentration of compound against Streptococcus pyogenes BCA; format: functional; method in brief: as §1

SMILES | MIC (Moraxella catarrhalis [1]) | MIC (Streptococcus pneumoniae [2]) | MIC (Streptococcus pyogenes [3]) | MIC (Staphylococcus aureus [4]) | MIC (Haemophilus influenzae [5]) | MIC (Haemophilus influenzae [6]) | MIC (Haemophilus influenzae [7]) | MIC (Streptococcus pneumoniae [8]) | MIC (Moraxella catarrhalis [9]) | MIC (Moraxella catarrhalis [10]) | MIC (Streptococcus pneumoniae [11]) | MIC (Staphylococcus aureus [12]) | MIC (Streptococcus pyogenes [13])
COC(=O)/C=C\c1cnc(/C=C(\C)C[C@@H]2OC[C@H](C[C@@H]3O[C@H]3[C@@H](C)[C@H](C)O)[C@@H](O)[C@H]2O)o1 | 8 µg/mL (≈ 17.7 µM) | 16 µg/mL (≈ 35.4 µM) | 16 µg/mL (≈ 35.4 µM) | 8 µg/mL (≈ 17.7 µM) | 0.25 µg/mL (≈ 0.554 µM) |  |  |  |  |  |  |  | 
C/C(=C\c1ncc(/C=C/C(=O)[O-])o1)C[C@@H]1OC[C@H](C[C@@H]2O[C@H]2[C@@H](C)[C@H](C)O)[C@@H](O)[C@H]1O.[Na+] | 16 µg/mL | 64 µg/mL | 64 µg/mL | 64 µg/mL |  | 16 µg/mL |  |  |  |  |  |  | 
C/C(=C\c1ncc(N(C)c2ccccc2)o1)C[C@@H]1OC[C@H](C[C@@H]2O[C@H]2[C@@H](C)[C@H](C)O)[C@@H](O)[C@H]1O | 32 µg/mL (≈ 67.7 µM) | 32 µg/mL (≈ 67.7 µM) | 16 µg/mL (≈ 33.9 µM) | 16 µg/mL (≈ 33.9 µM) |  |  | 16 µg/mL (≈ 33.9 µM) |  |  |  |  |  | 
C/C(=C\c1ncco1)C[C@@H]1OC[C@H](C[C@@H]2O[C@H]2[C@@H](C)[C@H](C)O)[C@@H](O)[C@H]1O | 4 µg/mL (≈ 10.9 µM) |  | 32 µg/mL (≈ 87.1 µM) | 16 µg/mL (≈ 43.5 µM) |  | 2 µg/mL (≈ 5.44 µM) |  | 128 µg/mL (≈ 348 µM) |  |  |  |  | 
C/C(=C\C(=O)OCCCCCCCCC(=O)O)C[C@@H]1OC[C@H](C[C@@H]2O[C@H]2[C@@H](C)[C@H](C)O)[C@@H](O)[C@H]1O [MUPIROCIN] | 0.25 µg/mL (≈ 0.499 µM) | 0.25 µg/mL (≈ 0.499 µM) | 0.13 µg/mL (≈ 0.26 µM) | 0.25 µg/mL (≈ 0.499 µM) |  | 0.03 µg/mL (≈ 0.0599 µM) |  |  |  |  |  |  | 
C/C(=C\c1ncc(C(=O)[O-])o1)C[C@@H]1OC[C@H](C[C@@H]2O[C@H]2[C@@H](C)[C@H](C)O)[C@@H](O)[C@H]1O.[Na+] | > 128 µg/mL | > 128 µg/mL | > 128 µg/mL | > 128 µg/mL |  | > 128 µg/mL |  |  |  |  |  |  | 
COC(=O)c1nc(/C=C(\C)C[C@@H]2OC[C@H](C[C@@H]3O[C@H]3[C@@H](C)[C@H](C)O)[C@@H](O)[C@H]2O)oc1N1CCCCC1 |  | 32 µg/mL (≈ 62.9 µM) | 128 µg/mL (≈ 252 µM) | 16 µg/mL (≈ 31.5 µM) |  | 2 µg/mL (≈ 3.93 µM) |  |  | No growth |  |  |  | 
CC[S+]([O-])c1cnc(/C=C(\C)C[C@@H]2OC[C@H](C[C@@H]3O[C@H]3[C@@H](C)[C@H](C)O)[C@@H](O)[C@H]2O)o1 (stereo partly drawn) |  | 4 µg/mL (≈ 9.02 µM) | 8 µg/mL (≈ 18 µM) | 8 µg/mL (≈ 18 µM) |  | 0.13 µg/mL (≈ 0.293 µM) |  |  |  | 16 µg/mL (≈ 36.1 µM) |  |  | 
C/C(=C\c1ncc(C=O)o1)C[C@@H]1OC[C@H](C[C@@H]2O[C@H]2[C@@H](C)[C@H](C)O)[C@@H](O)[C@H]1O | 8 µg/mL (≈ 20.2 µM) | 64 µg/mL (≈ 162 µM) | 16 µg/mL (≈ 40.5 µM) | 2 µg/mL (≈ 5.06 µM) |  | 4 µg/mL (≈ 10.1 µM) |  |  |  |  |  |  | 
C/C(=C\c1ncc(Oc2ccccc2)o1)C[C@@H]1OC[C@H](C[C@@H]2O[C@H]2[C@@H](C)[C@H](C)O)[C@@H](O)[C@H]1O | 16 µg/mL (≈ 34.8 µM) | 16 µg/mL (≈ 34.8 µM) | 8 µg/mL (≈ 17.4 µM) | 8 µg/mL (≈ 17.4 µM) |  |  | 8 µg/mL (≈ 17.4 µM) |  |  |  |  |  | 
COC(=O)c1nc(/C=C(\C)C[C@@H]2OC[C@H](C[C@@H]3O[C@H]3[C@@H](C)[C@H](C)O)[C@@H](O)[C@H]2O)oc1OC | > 128 µg/mL | > 128 µg/mL | > 128 µg/mL | > 128 µg/mL |  | 128 µg/mL (≈ 281 µM) |  |  |  |  |  |  | 
C/C(=C\c1ncc([S+]([O-])c2ccccc2)o1)C[C@@H]1OC[C@H](C[C@@H]2O[C@H]2[C@@H](C)[C@H](C)O)[C@@H](O)[C@H]1O (stereo partly drawn) | 16 µg/mL (≈ 32.5 µM) | 16 µg/mL (≈ 32.5 µM) | 4 µg/mL (≈ 8.14 µM) | 16 µg/mL (≈ 32.5 µM) |  | 2 µg/mL (≈ 4.07 µM) |  |  |  |  |  |  | 
CCOc1cnc(/C=C(\C)C[C@@H]2OC[C@H](C[C@@H]3O[C@H]3[C@@H](C)[C@H](C)O)[C@@H](O)[C@H]2O)o1 | 4 µg/mL (≈ 9.72 µM) | 2 µg/mL (≈ 4.86 µM) | 2 µg/mL (≈ 4.86 µM) | 2 µg/mL (≈ 4.86 µM) |  | 0.5 µg/mL (≈ 1.22 µM) |  |  |  |  |  |  | 
C/C(=C\c1ncc(CO)o1)C[C@@H]1OC[C@H](C[C@@H]2O[C@H]2[C@@H](C)[C@H](C)O)[C@@H](O)[C@H]1O | 8 µg/mL (≈ 20.1 µM) |  | 32 µg/mL (≈ 80.5 µM) | 32 µg/mL (≈ 80.5 µM) |  | 2 µg/mL (≈ 5.03 µM) |  |  |  |  | No growth |  | 
COC(=O)CCCCCCCCc1cnc(/C=C(\C)C[C@@H]2OC[C@H](C[C@@H]3O[C@H]3[C@@H](C)[C@H](C)O)[C@@H](O)[C@H]2O)o1 | 64 µg/mL (≈ 119 µM) | 8 µg/mL (≈ 14.9 µM) | 4 µg/mL (≈ 7.44 µM) | 4 µg/mL (≈ 7.44 µM) |  | 4 µg/mL (≈ 7.44 µM) |  |  |  |  |  |  | 
C/C(=C\c1ncc(Sc2ccccc2)o1)C[C@@H]1OC[C@H](C[C@@H]2O[C@H]2[C@@H](C)[C@H](C)O)[C@@H](O)[C@H]1O | 8 µg/mL (≈ 16.8 µM) | 32 µg/mL (≈ 67.3 µM) | 4 µg/mL (≈ 8.41 µM) |  |  | 8 µg/mL (≈ 16.8 µM) |  |  |  |  |  | 16 µg/mL (≈ 33.6 µM) | 
CCOC(=O)Oc1cnc(/C=C(\C)C[C@@H]2OC[C@H](C[C@@H]3O[C@H]3[C@@H](C)[C@H](C)O)[C@@H](O)[C@H]2O)o1 | 32 µg/mL (≈ 70.3 µM) | > 128 µg/mL | > 128 µg/mL | > 128 µg/mL |  | 32 µg/mL (≈ 70.3 µM) |  |  |  |  |  |  | 
CCc1cnc(/C=C(\C)C[C@@H]2OC[C@H](C[C@@H]3O[C@H]3[C@@H](C)[C@H](C)O)[C@@H](O)[C@H]2O)o1 | 16 µg/mL (≈ 40.5 µM) | 16 µg/mL (≈ 40.5 µM) |  | 2 µg/mL (≈ 5.06 µM) |  | 2 µg/mL (≈ 5.06 µM) |  |  |  |  |  |  | 
C/C(=C\c1ncc(N2CCCCC2)o1)C[C@@H]1OC[C@H](C[C@@H]2O[C@H]2[C@@H](C)[C@H](C)O)[C@@H](O)[C@H]1O |  | 8 µg/mL (≈ 17.8 µM) | 4 µg/mL (≈ 8.88 µM) | 8 µg/mL (≈ 17.8 µM) |  | 0.5 µg/mL (≈ 1.11 µM) |  |  |  | 8 µg/mL (≈ 17.8 µM) |  |  | 
C/C(=C\c1ncc(CCCC(=O)[O-])o1)C[C@@H]1OC[C@H](C[C@@H]2O[C@H]2[C@@H](C)[C@H](C)O)[C@@H](O)[C@H]1O.[Na+] | 32 µg/mL | 64 µg/mL | 64 µg/mL | 32 µg/mL | 8 µg/mL |  |  |  |  |  |  |  | 
C/C(=C\c1ncc(C2SCCCS2)o1)C[C@@H]1OC[C@H](C[C@@H]2O[C@H]2[C@@H](C)[C@H](C)O)[C@@H](O)[C@H]1O | 0.5 µg/mL (≈ 1.03 µM) | 4 µg/mL (≈ 8.24 µM) | 1 µg/mL (≈ 2.06 µM) | 1 µg/mL (≈ 2.06 µM) |  | 1 µg/mL (≈ 2.06 µM) |  |  |  |  |  |  | 
CCCCc1cnc(/C=C(\C)C[C@@H]2OC[C@H](C[C@@H]3O[C@H]3[C@@H](C)[C@H](C)O)[C@@H](O)[C@H]2O)o1 | 4 µg/mL (≈ 9.44 µM) | 4 µg/mL (≈ 9.44 µM) | 0.5 µg/mL (≈ 1.18 µM) | 1 µg/mL (≈ 2.36 µM) |  | 1 µg/mL (≈ 2.36 µM) |  |  |  |  |  |  | 
COC(=O)CCCc1cnc(/C=C(\C)C[C@@H]2OC[C@H](C[C@@H]3O[C@H]3[C@@H](C)[C@H](C)O)[C@@H](O)[C@H]2O)o1 | 2 µg/mL (≈ 4.28 µM) | 4 µg/mL (≈ 8.56 µM) | 0.5 µg/mL (≈ 1.07 µM) | 1 µg/mL (≈ 2.14 µM) | 1 µg/mL (≈ 2.14 µM) |  |  |  |  |  |  |  | 
COC(=O)/C=C/c1cnc(/C=C(\C)C[C@@H]2OC[C@H](C[C@@H]3O[C@H]3[C@@H](C)[C@H](C)O)[C@@H](O)[C@H]2O)o1 |  | 1 µg/mL (≈ 2.21 µM) |  | 2 µg/mL (≈ 4.43 µM) |  | 0.5 µg/mL (≈ 1.11 µM) |  |  |  |  |  |  | 4 µg/mL (≈ 8.86 µM)
COC(=O)c1cnc(/C=C(\C)C[C@@H]2OC[C@H](C[C@@H]3O[C@H]3[C@@H](C)[C@H](C)O)[C@@H](O)[C@H]2O)o1 | 8 µg/mL (≈ 18.8 µM) | 8 µg/mL (≈ 18.8 µM) | 8 µg/mL (≈ 18.8 µM) | 4 µg/mL (≈ 9.4 µM) |  | 1 µg/mL (≈ 2.35 µM) |  |  |  |  |  |  | 
CCSc1cnc(/C=C(\C)C[C@@H]2OC[C@H](C[C@@H]3O[C@H]3[C@@H](C)[C@H](C)O)[C@@H](O)[C@H]2O)o1 | 8 µg/mL (≈ 18.7 µM) | 8 µg/mL (≈ 18.7 µM) | 4 µg/mL (≈ 9.36 µM) | 8 µg/mL (≈ 18.7 µM) |  | 1 µg/mL (≈ 2.34 µM) |  |  |  |  |  |  | 
C/C(=C\c1ncc(CCCCCCCCC(=O)[O-])o1)C[C@@H]1OC[C@H](C[C@@H]2O[C@H]2[C@@H](C)[C@H](C)O)[C@@H](O)[C@H]1O.[Na+] | 8 µg/mL | 4 µg/mL | 1 µg/mL | 4 µg/mL |  | 4 µg/mL |  |  |  |  |  |  | 
